Screens as filed in PubChem BioAssay.
CCR6 antagonist: antagonists of human CCR6 receptor; CHO-K1 CCR6 PathHunter beta-arrestin, luminescence, CCL20-stimulated; inhibition, % at 20 µM; hit rate 0.49% among 340,000; AID 493098;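 active = compounds whose inhibition of the agonist-driven luminescence signal at 20 µM reaches about 50%, limit read from the data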;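 also: cells stimulated with CCL20 at 14 nM final; plate controls were DMSO with CCL20 for no effect and DMSO without agonist for full effect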
APJ antag: APJ receptor antagonism; AID 2521; P35414; inhibition, % at 20 µM; CHO-K1 APJ beta-arrestin complementation, luminescence; hit rate 0.32% among 330,000;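 active = inhibition above about 40% at 20 µM, limit read from the data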;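 also: cells challenged with 10 nM apelin-13 agonist together with compound; plate controls were apelin-13 plus DMSO wells for no effect and DMSO wells lacking apelin-13 for full effect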
CXCR6 inh: inhibitors of human CXCR6 receptor | hit rate 0.36% among 360,000 | O00574 | CHO-K1 PathHunter CXCR6 beta-arrestin, luminescence | inhibition, % at 20 µM; in the data active = inhibition above about 34%, passing the limit was not always enough;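 also: antagonist mode with CXCL16 agonist at 10 nM final; 0% = 10 nM CXCL16 with DMSO and 100% = unstimulated wells without agonist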
EBI2 block: blocks human EBI2 receptor beta-arrestin signaling; P32249; EBI2 beta-arrestin recruitment, luminescence, 7a,25-OHC stimulated; inhibition, % at 5 µM; hit rate 0.81% among 360,000; in the data active = inhibition above about 38%;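 also: enzyme fragment complementation signal reports receptor beta-arrestin coupling in cells; 0% = agonist plus DMSO wells and 100% = wells without agonist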
Target sequence (P32249 whole entry, looked up, the tested form may be a part): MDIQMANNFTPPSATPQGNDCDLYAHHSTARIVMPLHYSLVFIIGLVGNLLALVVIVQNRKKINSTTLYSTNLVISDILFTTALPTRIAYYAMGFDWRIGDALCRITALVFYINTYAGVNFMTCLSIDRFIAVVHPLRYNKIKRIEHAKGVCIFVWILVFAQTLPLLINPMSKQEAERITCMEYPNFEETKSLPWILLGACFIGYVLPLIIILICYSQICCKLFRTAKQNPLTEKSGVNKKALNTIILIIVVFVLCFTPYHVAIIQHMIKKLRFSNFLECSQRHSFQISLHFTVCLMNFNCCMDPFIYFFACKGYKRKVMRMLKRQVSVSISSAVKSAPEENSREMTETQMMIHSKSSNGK
APJ agonist: activates the human apelin receptor APJ | P35414 | CHO-K1 APJ PathHunter beta-arrestin, luminescence; 0% DMSO wells, 100% apelin | activation, % at 20 µM | hit rate 0.11% among 330,000;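 active = activation more than six SD over the plate average, tested at 20 µM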;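 also: 0% = DMSO alone and 100% = apelin-13 at 10 nM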
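Assay system – PathHunter CHO-K1 APJ (AGTRL-1) beta-arrestin reporter cells · Compound – one dose, 20 µM compound, 1% DMSO · Timing – compound 90 min 25 °C, reagent 1 h · Measured by – luminescence from split beta-galactosidase complementation, Galacton Star/Emerald II substrate · Measure – beta-arrestin recruitment to APJ as agonist activity, luminescent signal · Benchmarks – DMSO vs Apelin-13 10 nM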
APJ antag conf: confirmation of human APJ apelin receptor antagonists | shares compounds with APJ antag | APJ beta-arrestin recruitment, luminescence, antagonist mode | inhibition, % at 20 µM | hit rate 66% among 950; in the data active = inhibition above about 50%
CXCR6 antag conf: confirmation of human CXCR6 receptor antagonists. hit rate 65% among 700. AID 602409. CHO-K1 CXCR6 PathHunter beta-arrestin, luminescence. shares compounds with CXCR6 inh. inhibition, % at 20 µM;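 active = mean inhibition over four retests above 40%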;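 also: receptor stimulated with 10 nM CXCL16 agonist; beta-galactosidase fragment complementation upon beta-arrestin recruitment to receptor; plate controls were CXCL16 plus DMSO for no effect and DMSO without CXCL16 for full effect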
Active calls of the source: *; · = no result given. An excerpt weighted towards active compounds, which were near 1.5% of everything screened.

SMILES	CCR6 antagonist	APJ antag	CXCR6 inh	EBI2 block	APJ agonist	APJ antag conf	CXCR6 antag conf
Fc1ccc(NC(=S)Nc2nccs2)cc1	49	46*	53*	2	-8	62*	78*
CCC1=NN(C(=O)c2ccc([N+](=O)[O-])cc2)C(O)(c2ccccc2)C1 (stereo not drawn)	82*	45*	64*	10	-10	71*	42*
O=C(COC(=O)/C=C/c1ccc(S(=O)(=O)N2CCOCC2)cc1)Nc1ccccc1F	6	12	4	1	-2	·	·
COc1cc(N(C)C)ccc1[C@]1(O)C(=O)N(C)c2ccc(Br)cc21	·	·	·	2	·	·	·
FC(F)(F)c1cnc(NNC(=S)Nc2cccnc2)c(Cl)c1	87*	63*	71*	20	-7	65*	67*
O=C1c2cccc3c([N+](=O)[O-])ccc(c23)C(=O)N1c1ccccn1	·	30	52*	24	0	·	52*
CNC(=S)NNC(=O)CCn1nc(C)c(Br)c1C	-6	21	-1	-4	-2	·	·
Cc1nn(C)c(C(=O)NC(=S)Nc2ccccc2O)c1Cl	50*	28	44*	1	-13	·	32
C=CC[n+]1c(-c2ccc(Cl)cc2Cl)csc1Nc1c(C)n(C)n(-c2ccccc2)c1=O	82*	54*	64*	39	-10	87*	66*
Cc1cccc(CSc2cccc3cccnc23)c1	72*	56*	66*	45*	-14	84*	74*
CCCOC(=O)C1=C(C)NC2=C(C(=O)CCC2)C1c1cccs1 (stereo not drawn)	2	-3	2	2	-3	·	·
O=C(COc1ccc2ccccc2c1)N1CCCC1	-15	-12	2	33	5	·	·
COc1ccc(CCNC(=O)Cc2ccccc2)cc1OC	17	111*	3	1	-2	27	·
COc1ccc(S(=O)(=O)N2CCN(Cc3ccc4c(c3)OCO4)CC2)cc1F	13	-5	-5	-6	-2	·	·
C=CCn1c2ccccc2c2nnc(SCCN3CCOCC3)nc21	5	-15	6	11	1	·	·
CCn1c(SCC(=O)Nc2ccccc2)nc2c(c1=O)SCC2	·	·	-3	-15	·	·	·
CC1CCc2c(sc3ncnc(NCc4cccnc4)c23)C1 (stereo not drawn)	12	14	6	4	-4	·	·
O=C(C1=C[C@H](c2csc3ccccc23)C[C@H](OCc2ccc(CO)cc2)O1)N1CCN(Cc2ccccc2)CC1	14	-23	12	33	4	·	·
CC(C)(C)C(C(=O)NCc1ccccc1)N1CCN(C(=O)C2CCCO2)CC1 (stereo not drawn)	·	·	·	6	·	·	·
Oc1cccc2ccc(/C=C/c3c(F)cccc3Cl)nc12	56*	44*	47*	8	-7	32	58*
Cc1ccccc1NC(=S)NNc1ncc(C(F)(F)F)cc1Cl	70*	45*	45*	17	-8	70*	53*
O=[N+]([O-])c1c(Nc2ccc(O)cc2)cc(Cl)c2nonc12	107*	96*	107*	94*	-14	126*	109*
C[C@H]1CN([C@@H](C)CO)C(=O)CCCn2cc(nn2)CO[C@@H]1CN(C)C(=O)Nc1ccc(-c2cccs2)cc1	·	·	3	-13	·	·	·
CC(C)(C)C1C/C(=C/c2ccccn2)C(=O)/C(=C/c2ccccn2)C1 (stereo not drawn)	65*	45*	32	18	-8	46	·
CCOC(=O)N1CCN(C(=O)c2c(Cl)cnn2C)CC1	2	-13	-3	-1	2	·	·
SMILES	CCR6 antagonist	APJ antag	CXCR6 inh	EBI2 block	APJ agonist	APJ antag conf	CXCR6 antag conf
COC(=O)c1ccc(C)c(-n2c(=O)n(Cc3ccccc3)c(=O)c3[nH]cnc32)c1	64*	61*	66*	22	-9	122*	49*
COC(=O)[C@@]12C[C@@H](CC(=O)NCC34CC5CC(CC(C5)C3)C4)C(=O)N(CCc3ccc(OC)c(OC)c3)C1=CCC(C)(C)C2	·	·	·	25	·	·	·
O=C1c2cccc3c([N+](=O)[O-])ccc(c23)C(=O)N1c1ccc(Cl)cn1	76*	49*	54*	44*	-5	83*	42*
O=C(C1=C(Nc2ccccc2)c2ccccc2S(=O)(=O)N1)c1ccccc1	70*	45*	33	10	-6	72*	·
COc1cc(C2C(C#N)=C(N)Oc3n[nH]c(-c4cccs4)c32)cc(OC)c1O (stereo not drawn)	59*	47*	49*	-4	-4	47	51*
O=C1Nc2ccccc2-n2nnnc2C1N1CCN(C(=O)C2CCCO2)CC1 (stereo not drawn)	·	·	·	-6	·	·	·
CCn1c(=O)c([N+](=O)[O-])c(Cl)c2ccccc21	100*	94*	102*	33	-8	102*	96*
C=CC[C@@H](CC(=O)N(CCO)Cc1ccccc1)C(=O)NC[C@@H](OC(=O)[C@@H](CC=C)Cc1ccc(F)cc1)c1ccccc1	14	-3	23	20	-4	·	·
CCOc1cc(/C=C2/C(=O)ON=C2C)cc(Br)c1O	57*	41*	16	3	-6	56*	·
CCOC(=O)c1ccc(Nc2ncnc3c2cnn3C)cc1	0	-7	-5	-6	5	·	·
Cn1cnc([N+](=O)[O-])c1S(=O)(=O)Nc1ccccc1	4	·	11	2	·	·	·
Cc1ccccc1N(CC(=O)NCC1CCCO1)C(=O)C1(C)CC(=O)N=C2C=CC=CN21 (stereo not drawn)	6	14	47*	-7	-5	·	20
COc1ccc(C(N)c2csc(Nc3nncc4ccccc34)n2)cc1 (stereo not drawn)	·	·	-15	-14	·	·	·
CCCC(=O)OCCNc1cc(Sc2nc3ccccc3[nH]2)c2nonc2c1[N+](=O)[O-]	118*	87*	94*	7	-7	126*	103*
CCCOc1ccc(CN(CCC#N)C(=S)NC(=O)c2ccccc2)cc1	·	16	44*	3	-2	·	59*
CCCCCC(=O)N1C[C@H](O)[C@@H](n2cc(-c3ccc(F)cc3)nn2)C[C@@H]1c1ccc(OC)cc1	·	·	2	19	·	·	·
CCOC(=O)c1cnc(Nc2nc3ccccc3o2)nc1CSC(=S)N(CC)CC	44	46*	18	26	-7	8	·
O=C(Nc1cc(S(=O)(=O)Nc2ccc(Cl)cc2)ccc1O)c1ccc(S(=O)(=O)N2CCCCCC2)cc1	9	-14	3	10	-2	·	·
O=C(Cc1ncc(C(F)(F)F)cc1Cl)NCc1ccco1	-8	12	0	4	-3	·	·
CCCC(C)Sc1nc2c([nH]1)c(=S)n(C)c(=O)n2C (stereo not drawn)	40	·	42*	2	·	·	16
COc1cccc(-c2cc(C(=O)N3CCN(S(=O)(=O)c4ccccc4)CC3)[nH]n2)c1	-1	-37	-4	35	-2	·	·
Cc1ccc(N=Nc2ccc(O)c3ncccc23)cc1C	55*	53*	40*	14	-13	68*	·
CC(=O)Nc1ccc(N=Cc2c(O)c(C(=O)Nc3ccccc3)cc3ccccc23)cc1	-19	-29	·	·	3	·	·
